Measured values published in ChEMBL document CHEMBL1148714, “Design, synthesis, and in vivo SAR of a novel series of pyrazolines as potent selective androgen receptor modulators” (2007).
The source made the active and inactive calls. No cut-off for these calls is given here.

Tests used:
[1] = test system: Rattus norvegicus; test: Stimulation of levator ani muscle weight in castrated immature Sprague-Dawley rat at 2 mg/day, po after 5 days; assay type: functional
In short: (§1)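 Immature (~50 g) castrated male Sprague Dawley rats dosed once daily for 5 days. Test article given p.o. at 2 mg/day in 20% cyclodextrin; testosterone propionate reference given at 1 mg/day s.c. in sesame oil. Ventral prostate and levator ani wet weights taken on day 6, adjusted to body weight. % stimulation uses vehicle = 0% and testosterone = 100%. n = 3/group.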

[2] = test system: Rattus norvegicus; test: Stimulation of prostate weight in castrated immature Sprague-Dawley rat at 2 mg/day, po after 5 days; assay type: functional, Prostate gland; in short: as §1
[3] = species: Rattus norvegicus; test: Inhibition of prostate weight in castrated immature male Sprague-Dawley rat at 2 mg/day relative to control; assay type: functional, Prostate gland
In short: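 Immature (~50 g) castrated male Sprague Dawley rats; test article orally at 2 mg/day once daily for 5 days, with testosterone propionate 0.1 mg/day s.c. in sesame oil. Ventral prostate wet weight taken on day 6 after CO2 euthanasia, adjusted to body weight. Inhibition given as % of testosterone-enhanced weight, vehicle group = 100% and testosterone-alone group = 0%. n = 3/group.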

[4] = test system: Rattus norvegicus; test: Inhibition of prostate weight in intact Sprague-Dawley rat at 30 mg/kg relative to control; assay type: functional; details: Prostate gland
[5] = species: Rattus norvegicus; test: Stimulation of levator ani muscle weight in castrated immature Sprague-Dawley rat; assay type: functional
In short: (§2)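 Immature (~50 g) castrated male Sprague Dawley rats given oral doses once daily at 0.1, 0.3, 1, 3 mg/day. Ventral prostate and levator ani wet weights adjusted to body weight. % stimulation uses vehicle = 0% and testosterone-treated (1 mg/day) group = 100%; ED50 derived from the four-point dose series. n = 3/group.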

[6] = species: Rattus norvegicus; test: Stimulation of prostate weight in castrated immature Sprague-Dawley rat; assay type: functional, Prostate gland; in short: as §2
[7] = test system: Rattus norvegicus; test: Stimulation of prostate weight in castrated immature Sprague-Dawley rat at 1 mg/day, sc; assay type: functional, Prostate gland
[8] = species: Rattus norvegicus; test: Stimulation of levator ani muscle weight in castrated Sprague-Dawley rat; assay type: functional
In short: (§3)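 Mature (150–200 g) castrated male Sprague Dawley rats dosed by oral gavage once daily for 14 days in 20% cyclodextrin or 0.5% methylcellulose. Five-point doses: 0.3, 1, 3, 10, 30 mg/kg. Testosterone propionate reference given at 5 mg/kg s.c. in sesame oil. Ventral prostate and levator ani wet weights taken on day 15, adjusted to body weight. % stimulation uses vehicle = 0% and testosterone = 100%; ED50 derived from the doses. n = 3.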

[9] = test system: Rattus norvegicus; test: Stimulation of levator ani muscle weight in castrated immature Sprague-Dawley rat at 1 mg/day, sc; assay type: functional
[10] = species: Rattus norvegicus; test: Stimulation of prostate weight in castrated Sprague-Dawley rat; assay type: functional; details: Prostate gland; in short: as §3
[11] = test system: Rattus norvegicus; test: Stimulation of prostate weight in castrated Sprague-Dawley rat at 30 mg/kg; assay type: functional, Prostate gland; in short: as §3
[12] = species: Rattus norvegicus; test: Stimulation of levator ani muscle weight in castrated immature Sprague-Dawley rat at 3 mg/day; assay type: functional; in short: as §2
[13] = species: Rattus norvegicus; test: Stimulation of prostate weight in castrated immature Sprague-Dawley rat at 3 mg/day; assay type: functional, Prostate gland; in short: as §2
[14] = test system: Rattus norvegicus; test: Stimulation of levator ani muscle weight in castrated Sprague-Dawley rat at 30 mg/kg; assay type: functional; in short: as §3

| SMILES | Activity [1] [%] | Activity [2] [%] | also measured |
| --- | --- | --- | --- |
| CO/C(=N\c1ccc(C#N)c(C(F)(F)F)c1)C1(C)CC(C(F)(F)F)=NN1 (stereo not given) | 86 | 30 | – |
| CC1(C(=O)Nc2ccc(C#N)c(C(F)(F)F)c2)CC=NN1 (stereo not given) | <10 | <10 | – |
| CC1(C(=O)Nc2ccc([N+](=O)[O-])c(C(F)(F)F)c2)CC(c2ccc(F)cc2)=NN1 (stereo not given) | 18 | <10 | – |
| CC1=NOC(C)(C(=O)Nc2ccc(C#N)c(C(F)(F)F)c2)C1 (stereo not given) | <10 | <10 | – |
| CCc1cc(C#N)c(C(F)(F)F)cc1NC(=O)C1(C)CC(C(F)(F)F)=NN1 (stereo not given) | <10 | <10 | – |
| CN1N=C(C(F)(F)F)CC1(C)C(=O)Nc1ccc(C#N)c(C(F)(F)F)c1 (stereo not given) | 44 | <10 | – |
| CC1(C(=O)Nc2ccc(C#N)c(C(F)(F)F)c2)CC(C(F)(F)C(F)(F)F)=NN1 (stereo not given) | 15 | <10 | – |
| CC(=O)Nc1cccc(C2=NNC(C)(C(=O)Nc3ccc(C#N)c(C(F)(F)F)c3)C2)c1 (stereo not given) | <10 | <10 | – |
| CC1(C(=O)Nc2ccc(C#N)c(C(F)(F)F)c2)CC(C(F)(F)F)=NN1C(=O)C(F)(F)F (stereo not given) | 70 | 30 | – |
| CCOC(=O)C1=NNC(C)(C(=O)Nc2ccc([N+](=O)[O-])c(C(F)(F)F)c2)C1 (stereo not given) | <10 | <10 | – |
| C[C@](O)(CS(=O)(=O)c1ccc(F)cc1)C(=O)Nc1ccc(C#N)c(C(F)(F)F)c1 [(R)-BICALUTAMIDE] | – | – | Inhibition [3]: 70%; inhibition in vivo at 30 mg/kg [4]: 67% |
| N#Cc1ccc(NC(=O)C2(C(F)(F)F)CC(C(F)(F)F)=NN2)cc1C(F)(F)F (stereo not given) | 37 | 13 | – |
| CCN1N=C(C(F)(F)F)CC1(C)C(=O)Nc1ccc(C#N)c(C(F)(F)F)c1 (stereo not given) | 95 | 47 | – |
| CC1(C(=O)Nc2ccc([N+](=O)[O-])c(C(F)(F)F)c2)CC(c2ccc(NC(=O)C(F)(F)F)cc2)=NN1 (stereo not given) | 21 | 10 | – |
| CCO/C(=N\c1ccc(C#N)c(C(F)(F)F)c1)C1(C)CC(C(F)(F)F)=NN1 (stereo not given) | 75 | 22 | ED50 [5]: 0.25 mg/day |
| CCC1=NNC(C)(C(=O)Nc2ccc(C#N)c(C(F)(F)F)c2)C1 (stereo not given) | <10 | <10 | – |
| CC(C)C1=NNC(C)(C(=O)Nc2ccc(C#N)c(C(F)(F)F)c2)C1 (stereo not given) | <10 | <10 | – |
| CC1(C(=O)Nc2ccc(C#N)c(C(F)(F)F)c2)CC(c2ccc(F)cc2)=NN1 (stereo not given) | 44 | 20 | – |
| CC(=O)Nc1ccc(C2=NNC(C)(C(=O)Nc3ccc(C#N)c(C(F)(F)F)c3)C2)cc1 (stereo not given) | 57 | 16 | – |
| CC1(C(=O)Nc2cc(C(F)(F)F)c(C#N)cc2I)CC(C(F)(F)F)=NN1 (stereo not given) | 86 | 47 | – |
| CCN1N=C(C)CC1(C)C(=O)Nc1ccc(C#N)c(C(F)(F)F)c1 (stereo not given) | 55 | 18 | – |
| CCO/C(=N\c1ccc(C#N)c(C(F)(F)F)c1)[C@@]1(C)CC(C(F)(F)F)=NN1 | – | – | ED50 [6]: 0.16 mg/day; Inhibition [3]: <10%; ED50 [5]: 0.1 mg/day |
| CC(=O)Nc1ccc(C2=NNC(C)(C(=O)Nc3ccc(C#N)c(C#N)c3)C2)cc1 (stereo not given) | <10 | <10 | – |
| CC1(C(=O)Nc2cc(C(F)(F)F)c(C#N)cc2Cl)CC(C(F)(F)F)=NN1 (stereo not given) | 57 | 15 | – |
| CCC(=O)O[C@H]1CC[C@H]2[C@@H]3CCC4=CC(=O)CC[C@]4(C)[C@H]3CC[C@]12C [TESTOSTERONE PROPIONATE] | – | – | Activity [7]: 100%; ED50 [8]: 0.17 mg/kg; ED50 [6]: 0.1 mg/day; Activity [9]: 100%; ED50 [10]: 0.25 mg/kg; ED50 [5]: 0.1 mg/day |
| CCC1(C(=O)Nc2ccc(C#N)c(C(F)(F)F)c2)CC(C(F)(F)F)=NN1 (stereo not given) | 67 | 24 | ED50 [8]: 21 mg/kg; Activity [11]: 19%; ED50 [10]: > 30 mg/kg |
| CC1(C(=O)Nc2ccc(C#N)cc2)CC(C(F)(F)F)=NN1 (stereo not given) | <10 | <10 | – |

| SMILES | Activity [1] [%] | Activity [2] [%] | also measured |
| --- | --- | --- | --- |
| CCCC1=NNC(C)(C(=O)Nc2ccc(C#N)c(C(F)(F)F)c2)C1 (stereo not given) | <10 | <10 | – |
| CCc1c(NC(=O)C2(C)CC(C(F)(F)F)=NN2)ccc(C#N)c1C(F)(F)F (stereo not given) | 88 | 14 | ED50 [8]: 17 mg/kg; Activity [11]: 18%; ED50 [10]: > 30 mg/kg |
| CC(=O)Nc1ccc(C2=NNC(C)(C(=O)Nc3ccc(Cl)c(C(F)(F)F)c3)C2)cc1 (stereo not given) | 17 | <10 | – |
| CC(C)C(=O)Nc1ccc([N+](=O)[O-])c(C(F)(F)F)c1 [FLUTAMIDE] | – | – | inhibition in vivo at 30 mg/kg [4]: 51% |
| CC1(C(=O)Nc2ccc([N+](=O)[O-])c(C(F)(F)F)c2)CC(C(F)(F)F)=NN1 (stereo not given) | 21 | 38 | – |
| CC1(C(=O)Nc2ccc(C#N)c(C(F)(F)F)c2)CC(c2ccc(F)cc2)=NO1 (stereo not given) | <10 | <10 | – |
| CC1(C(=O)Nc2cc(C(F)(F)F)c(C#N)cc2C#N)CC(C(F)(F)F)=NN1 (stereo not given) | <10 | <10 | – |
| CC(=O)Nc1ccc(C2=NNC(C)(C(=O)Nc3ccc([N+](=O)[O-])c(C(F)(F)F)c3)C2)cc1 (stereo not given) | 35 | 15 | – |
| CC(=O)Nc1ccc(C2=NN(C)C(C)(C(=O)Nc3ccc(C#N)c(C(F)(F)F)c3)C2)cc1 (stereo not given) | <10 | <10 | – |
| C[C@@]1(C(=O)Nc2ccc(C#N)c(C(F)(F)F)c2)CC(C(F)(F)F)=NN1 | – | – | ED50 [8]: 3.8 mg/kg; ED50 [6]: 0.76 mg/day; Inhibition [3]: 40%; Activity [12]: 90%; Activity [11]: 46%; ED50 [10]: > 30 mg/kg; Activity [13]: 51%; Activity [14]: 120%; ED50 [5]: 0.11 mg/day; inhibition in vivo at 30 mg/kg [4]: 33% |
| COc1cc(C#N)c(C(F)(F)F)cc1NC(=O)C1(C)CC(C(F)(F)F)=NN1 (stereo not given) | 52 | 18 | – |
| CCN1N=C(C(F)(F)F)C[C@@]1(C)C(=O)Nc1ccc(C#N)c(C(F)(F)F)c1 | – | – | ED50 [6]: 2.2 mg/day; Inhibition [3]: 18%; ED50 [5]: 0.12 mg/day |
| CC1(C(=O)Nc2ccc(C#N)c(C(F)(F)F)c2)CC(CC(F)(F)F)=NN1 (stereo not given) | 10 | <10 | – |
| CC1(C(=O)Nc2ccc(Cl)c(Cl)c2)CC(C(F)(F)F)=NN1 (stereo not given) | <10 | 10 | – |
| CC1(C(=O)Nc2ccc(Br)c(C(F)(F)F)c2)CC(C(F)(F)F)=NN1 (stereo not given) | 41 | 12 | – |
| CC(=O)Nc1ccc(CC2=NNC(C)(C(=O)Nc3ccc(C#N)c(C(F)(F)F)c3)C2)cc1 (stereo not given) | 51 | 24 | – |
| CCSc1cc(C#N)c(C(F)(F)F)cc1NC(=O)C1(C)CC(C(F)(F)F)=NN1 (stereo not given) | 42 | <10 | – |
| CCCC1(C(=O)Nc2ccc(C#N)c(C(F)(F)F)c2)CC(C(F)(F)F)=NN1 (stereo not given) | 18 | <10 | – |
| CC1=NNC(C)(C(=O)Nc2ccc(C#N)c(C(F)(F)F)c2)C1 (stereo not given) | 62 | 29 | – |
| CCN1N=C(C(F)(F)F)C[C@]1(C)C(=O)Nc1ccc(C#N)c(C(F)(F)F)c1 | – | – | ED50 [6]: >3 mg/day; Inhibition [3]: <10%; ED50 [5]: 0.45 mg/day |
| CC1=NNC(C(=O)Nc2ccc(C#N)c(C(F)(F)F)c2)(C(F)(F)F)C1 (stereo not given) | 64 | 46 | – |
| CCO/C(=N\c1ccc(C#N)c(C(F)(F)F)c1)[C@]1(C)CC(C(F)(F)F)=NN1 | – | – | ED50 [6]: >3 mg/day; Inhibition [3]: 27%; ED50 [5]: 0.86 mg/day |
| CC1(C(=O)Nc2ccc(Cl)c(C(F)(F)F)c2)CC(C(F)(F)F)=NN1 (stereo not given) | 15 | <10 | – |
| C[C@]1(C(=O)Nc2ccc(C#N)c(C(F)(F)F)c2)CC(C(F)(F)F)=NN1 | – | – | ED50 [8]: > 30 mg/kg; ED50 [6]: 0.94 mg/day; Inhibition [3]: 22%; Activity [12]: 49%; Activity [11]: 4%; ED50 [10]: > 30 mg/kg; Activity [13]: 29%; Activity [14]: 9%; ED50 [5]: 0.86 mg/day; inhibition in vivo at 30 mg/kg [4]: 25% |
| CC(C)(C)C1=NNC(C)(C(=O)Nc2ccc(C#N)c(C(F)(F)F)c2)C1 (stereo not given) | 36 | <10 | – |
| CC1(C(=O)Nc2ccc(C#N)c(C(F)(F)F)c2)CC(C(F)(F)F)=NN1 (stereo not given) | 71 | 28 | ED50 [8]: 7.9 mg/kg; Activity [11]: 25%; ED50 [10]: > 30 mg/kg; Activity [4]: inactive |
